ChEMBL document CHEMBL4371095, “Triazole-Based Inhibitors of the Wnt/β-Catenin Signaling Pathway Improve Glucose and Lipid Metabolisms in Diet-Induced Obese Mice” (J Med Chem, 2019)
Activity calls are given as the source filed them. No cut-off for these calls is given here.

How the values were obtained:
[1] = Inhibition of Wnt3a activated Wnt/beta-catenin signaling (unknown origin) expressed in HEK293 cells harboring TCF/LEF-responsive luciferase preincubated with cells followed by Wnt3a addition and measured after 24 hrs by luciferase reporter gene assay; assay type: cell-based; conditions: Homo sapiens
Procedure, shortened: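 HEK293 cells stably carrying TOPFlash/GFP were plated at 2000/well in DMEM with 10% FBS and kept overnight at 37 °C. Compound was pin-transferred, then recombinant human Wnt-3a was added (200 ng/mL working stock). After 24 h at 37 °C, ONE-Glo luminescence was read after 30 min. IC50 is mean ± SE from three independent experiments.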

[2] = Oral bioavailability in mouse; assay type: ADME, organism-based; conditions: in vivo
[3] = test system: HEK293; assay: Growth inhibition of HEK293 cells harboring Wnt after 24 hrs by CellTiter-Fluor assay; assay type: cell-based; conditions: human, hek293, 24 h
Procedure, shortened: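 HEK293 cells stably carrying the TOPFlash reporter were plated at 2000/well in DMEM with 10% FBS and incubated overnight. Compound was added with recombinant human Wnt-3a, then incubated 24 h at 37 °C. CellTiter-Fluor reagent was added and fluorescence read after 30 min at 37 °C.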

[4] = test system: HEK293; assay: Inhibition of LiCl-activated Wnt/beta-catenin/Axin signaling (unknown origin) expressed in HEK293 cells assessed as degradation of beta-catenin by measuring decrease in beta-catenin protein expression after 24 hrs by Western blot method; assay type: cell-based; conditions: Homo sapiens
Procedure, shortened: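 HEK293 cells were treated with compound in the presence of lithium chloride for 24 h. Lysis buffer contained 10 mM HEPES, 100 μM EDTA, 10 mM KCl, 0.5% NP40 and inhibitors. Protein was quantified by BCA, resolved on 10% SDS-PAGE, and immunoblotted for β-catenin.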

[5] = molecular target: Axin-1 (Homo sapiens) (UniProt O15169); assay: Stabilization of Axin1 in human HuH7 cells assessed as decrease in lipid accumulation at 5 uM after 36 hrs by nile red staining based fluorescence microscopic method; assay type: cell-based
Axin-1 (Homo sapiens), sequence (O15169 whole entry): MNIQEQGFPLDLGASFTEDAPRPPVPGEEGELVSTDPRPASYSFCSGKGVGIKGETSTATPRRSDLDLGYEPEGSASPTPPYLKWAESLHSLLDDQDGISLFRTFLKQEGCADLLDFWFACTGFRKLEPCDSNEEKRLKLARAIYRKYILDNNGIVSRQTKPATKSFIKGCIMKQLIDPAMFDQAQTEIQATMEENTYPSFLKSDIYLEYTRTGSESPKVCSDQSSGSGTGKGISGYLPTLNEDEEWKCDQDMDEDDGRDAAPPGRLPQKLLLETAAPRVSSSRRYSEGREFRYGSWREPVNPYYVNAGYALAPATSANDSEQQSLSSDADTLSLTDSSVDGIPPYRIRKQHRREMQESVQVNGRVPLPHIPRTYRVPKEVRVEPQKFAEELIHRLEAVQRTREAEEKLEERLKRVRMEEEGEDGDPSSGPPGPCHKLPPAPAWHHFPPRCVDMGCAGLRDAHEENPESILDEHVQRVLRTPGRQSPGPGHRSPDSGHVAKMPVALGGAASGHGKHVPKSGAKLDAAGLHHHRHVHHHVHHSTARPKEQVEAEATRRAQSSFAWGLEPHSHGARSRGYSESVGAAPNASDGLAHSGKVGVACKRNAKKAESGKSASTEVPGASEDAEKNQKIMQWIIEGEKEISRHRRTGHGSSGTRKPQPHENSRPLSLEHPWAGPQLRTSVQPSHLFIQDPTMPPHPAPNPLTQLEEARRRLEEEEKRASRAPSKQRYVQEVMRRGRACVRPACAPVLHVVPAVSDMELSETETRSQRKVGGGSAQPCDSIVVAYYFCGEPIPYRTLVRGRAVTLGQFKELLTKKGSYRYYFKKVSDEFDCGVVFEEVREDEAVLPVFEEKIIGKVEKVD
Procedure, shortened: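 Huh7 cells on collagen I-coated coverslips were treated with 5 μM compound for 36 h, then with 200 μM sodium oleate for a further 12–16 h. Cells were stained with 1 μM Nile red in HBSS for 10 min at 37 °C in the dark and imaged by fluorescence microscopy at 552/636 nm.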

[6] = test system: HEK293; assay: Growth inhibition of unstimulated HEK293 cells up to 100 uM after 72 hrs by CellTiter-Fluor assay; assay type: cell-based; conditions: human, hek293, 72 h
Procedure, shortened: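 Unstimulated HEK293 cells were plated at 3.5×10^5/well and grown for 24 h, then incubated with compound for 72 h. Viability was read with CellTiter-Fluor.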

Compound | IC50 [1] [nM] | growth inhibition (GI) [3] | other results
Cc1cc(/C=C/c2ccc3cc(N(C)C)ccc3[n+]2C)c(C)n1-c1ccccc1 [PYRVINIUM] | 750 |  | bioavailability [2]: < 1%
Cc1c(C(=O)Nc2ccc3ccccc3n2)nnn1-c1ccccc1-c1ccccc1 | 390 | Non-Toxic | 
Cc1ccc(-n2nnc(C(=O)Nc3ccc4ccccc4n3)c2C)cc1 | > 10000 | Non-Toxic | 
Cc1ccccc1-n1nnc(C(=O)Nc2ccc3cc(CN4CCCCC4)ccc3n2)c1C | 1200 | Non-Toxic | 
Cc1ccccc1-n1nnc(C(=O)Nc2ccc3cc(CN4CCSCC4)ccc3n2)c1C | 230 | Non-Toxic | 
CCc1c(C(=O)Nc2ccc3ccccc3n2)nnn1-c1ccccc1F | 4.7 | Non-Toxic | 
Cc1ccc(-n2nnc(C(=O)Nc3ccc4ccccc4n3)c2C)c(C)c1 | 270 | Non-Toxic | 
Cc1c(C(=O)Nc2ccc3ccccc3n2)nnn1-c1ccccc1N1CCOCC1 | 1900 | Non-Toxic | 
Cc1ccccc1-n1nnc(C(=O)Nc2ccc3cc(CN4CCOCC4)ccc3n2)c1C | 1300 | Non-Toxic | 
Cc1c(C(=O)Nc2ccc3ccccc3n2)nnn1-c1ccccc1Br | 7.6 | Non-Toxic | 
Cc1c(C(=O)Nc2ccc3ccccc3n2)nnn1-c1ccccc1C(N)=O | > 10000 | Non-Toxic | 
CC(C)c1c(C(=O)Nc2ccc3ccccc3n2)nnn1-c1ccccc1F | 25 | Non-Toxic | 
Cc1c(C(=O)Nc2ccc3ccccc3n2)nnn1-c1ccccc1C#N | 34 | Non-Toxic | 
CC(=O)c1ccccc1-n1nnc(C(=O)Nc2ccc3ccccc3n2)c1C | 8800 | Non-Toxic | 
Cc1cccc(-n2nnc(C(=O)Nc3ccc4ccccc4n3)c2C)c1C | 140 | Non-Toxic | 
COc1ccccc1-n1nnc(C(=O)Nc2ccc3ccccc3n2)c1C | 18 | Non-Toxic | 
Cc1c(C(=O)Nc2ccc3ccccc3n2)nnn1-c1cccc2ccccc12 | 5500 | Non-Toxic | inhibition [4]: inactive
Cc1ccccc1-n1nnc(C(=O)Nc2ccc3cc(Br)ccc3n2)c1C | 830 | Non-Toxic | 
Cc1cccc(-n2nnc(C(=O)Nc3ccc4ccccc4n3)c2C)c1 | > 10000 | Non-Toxic | 
Oc1nc(-c2ccc(C(F)(F)F)cc2)nc2c1CSCC2 |  |  | Activity [5]: Active
Cc1ccccc1-n1nnc(C(=O)Nc2ccc3ccccc3c2)c1C | 4900 | Non-Toxic | 
Cc1c(C(=O)Nc2ccc3ccccc3n2)nnn1-c1ccccc1F | 1.2 | Non-Toxic | growth inhibition (GI) [6]: Toxic
